# Laboratory results taken from ChEMBL document CHEMBL2177098, “Synthesis and evaluation of novel ¹⁸F labeled 2-pyridinylbenzoxazole and 2-pyridinylbenzothiazole derivatives as ligands for positron emission tomography (PET) imaging of β-amyloid plaques” (J Med Chem, 2012).
# Legend:
# Lung [1] = assay: Drug uptake in ICR mouse lung at 370 kBq/100 ul, iv at 30 mins by gamma-counting analysis; format: ADME, organism-based; conditions: in vivo, 0.5 h
# Method in brief: (§1)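 Male ICR mice (5 weeks, about 20 g) got 18F tracer in saline (370 KBq per 100 μL) via tail vein; n = 5 per time point, killed at 2, 10, 30, 60 min. Organs weighed and γ-counted; percent dose per gram wet tissue from comparison with diluted injectate aliquots.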
# Intestine [2] = assay: Drug uptake in ICR mouse intestine assessed per organ at 370 kBq/100 ul, iv at 10 mins by gamma-counting analysis; format: ADME, organism-based; conditions: in vivo
# Method in brief: (§2)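 Male ICR mice (5 weeks, about 20 g) got 18F tracer in saline (370 KBq per 100 μL) via tail vein; n = 5 per time point, killed at 2, 10, 30, 60 min. Organs removed and γ-counted against diluted injectate; expressed as % injected dose per organ.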
# Blood [3] = assay: Drug uptake in ICR mouse blood at 370 kBq/100 ul, iv at 30 mins by gamma-counting analysis; format: ADME, organism-based; conditions: in vivo, 0.5 h; method in brief: as §1
# Intestine [4] = assay: Drug uptake in ICR mouse intestine assessed per organ at 370 kBq/100 ul, iv at 2 mins by gamma-counting analysis; format: ADME, organism-based; conditions: in vivo; method in brief: as §2
# Heart [5] = assay: Drug uptake in ICR mouse heart at 370 kBq/100 ul, iv at 2 mins by gamma-counting analysis; format: ADME, organism-based; conditions: in vivo; method in brief: as §1
# [6] = n-Octanol-PBS buffer partition coefficient, log D of the compound at 1.5 MBq after 3 mins at pH 7.4; format: physicochemical
# Method in brief: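 The tracer was partitioned between n-octanol and PBS by vortexing for 3 min at room temperature, then centrifuged for 5 min at 3000 rpm. Samples of the octanol (50 μL) and aqueous (500 μL) layers were counted. log D is the log of the octanol/PBS counts-per-gram ratio. The octanol layer was repartitioned until values were consistent. Measured in triplicate and repeated three times.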
# Brain [7] = assay: Drug uptake in ICR mouse brain at 370 kBq/100 ul, iv at 60 mins by gamma-counting analysis; format: ADME, organism-based; conditions: in vivo, 1 h; method in brief: as §1
# Bone [8] = assay: Drug uptake in ICR mouse bone at 370 kBq/100 ul, iv at 30 mins by gamma-counting analysis; format: ADME, organism-based, Bone element; conditions: in vivo, 0.5 h; method in brief: as §1
# Brain [9] = assay: Drug uptake in wild type C57BL6 mouse brain at 370 KBq/100 ul after 1 hr by autoradiographic analysis; format: ADME, tissue-based; conditions: in vitro
# Method in brief: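 Paraffin brain sections from 12-month-old male control C57BL6 mice were deparaffinized through xylene and graded ethanol, then held in PBS (0.2 M, pH 7.4) for 30 min. They were incubated with the ¹⁸F tracer (370 KBq per 100 μL) for 1 h at room temperature. Sections were washed in 40% EtOH, rinsed with water for 1 min, dried, and exposed to a phosphor plate for 2 h. The same sections were then stained with thioflavin S.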
# Lung [10] = assay: Drug uptake in ICR mouse lung at 370 kBq/100 ul, iv at 60 mins by gamma-counting analysis; format: ADME, organism-based; conditions: in vivo, 1 h; method in brief: as §1
# Stomach [11] = assay: Drug uptake in ICR mouse stomach assessed per organ at 370 kBq/100 ul, iv at 30 mins by gamma-counting analysis; format: ADME, organism-based; conditions: in vivo, 0.5 h; method in brief: as §2
# Kidney [12] = assay: Drug uptake in ICR mouse kidney at 370 kBq/100 ul, iv at 10 mins by gamma-counting analysis; format: ADME, organism-based; conditions: in vivo; method in brief: as §1
# [13] = Displacement of [125I]-IMPY from amyloid beta (1 to 42) fibrils after 2 hrs by gamma-counting analysis
# Method in brief: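 Competition binding with aggregated Aβ1-42 fibrils and [125I]IMPY (60000−100000 cpm/100 μL) in 0.05% BSA (1 mL total); inhibitors 10⁻⁴−10^−8.5 M in ethanol. Incubated 37 °C for 2 h, then GF/B vacuum filtration with PBS (0.02 M, pH 7.4) washes and γ counting. Three repeats; IC50 converted to Ki by Cheng−Prusoff.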
# Heart [14] = assay: Drug uptake in ICR mouse heart at 370 kBq/100 ul, iv at 10 mins by gamma-counting analysis; format: ADME, organism-based; conditions: in vivo; method in brief: as §1
# Intestine [15] = assay: Drug uptake in ICR mouse intestine assessed per organ at 370 kBq/100 ul, iv at 60 mins by gamma-counting analysis; format: ADME, organism-based; conditions: in vivo, 1 h; method in brief: as §2
# Stomach [16] = assay: Drug uptake in ICR mouse stomach assessed per organ at 370 kBq/100 ul, iv at 60 mins by gamma-counting analysis; format: ADME, organism-based; conditions: in vivo, 1 h
# Method in brief: (§3)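 Normal male ICR mice (5 weeks, about 20 g) received the ¹⁸F tracer in saline (370 KBq per 100 μL) by tail-vein injection. Groups of n = 5 were killed at 2, 10, 30 and 60 min. Organs were removed, weighed and γ-counted against diluted aliquots of the injectate, giving % dose per gram. Stomach and intestine were expressed per organ. The brain ratio is 2 min/60 min uptake. Values are mean ± SD.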
# Brain [17] = assay: Drug uptake in ICR mouse brain at 370 kBq/100 ul, iv at 30 mins by gamma-counting analysis; format: ADME, organism-based; conditions: in vivo, 0.5 h; method in brief: as §1
# Spleen [18] = assay: Drug uptake in ICR mouse spleen at 370 kBq/100 ul, iv at 10 mins by gamma-counting analysis; format: ADME, organism-based; conditions: in vivo; method in brief: as §1
# Brain [19] = assay: Drug uptake in ICR mouse brain at 370 kBq/100 ul, iv at 10 mins by gamma-counting analysis; format: ADME, organism-based; conditions: in vivo; method in brief: as §1
# Spleen [20] = assay: Drug uptake in ICR mouse spleen at 370 kBq/100 ul, iv at 60 mins by gamma-counting analysis; format: ADME, organism-based; conditions: in vivo, 1 h; method in brief: as §1
# Liver [21] = assay: Drug uptake in ICR mouse liver at 370 kBq/100 ul, iv at 10 mins by gamma-counting analysis; format: ADME, organism-based; conditions: in vivo; method in brief: as §1
# Kidney [22] = assay: Drug uptake in ICR mouse kidney at 370 kBq/100 ul, iv at 60 mins by gamma-counting analysis; format: ADME, organism-based; conditions: in vivo, 1 h; method in brief: as §1
# Spleen [23] = assay: Drug uptake in ICR mouse spleen at 370 kBq/100 ul, iv at 30 mins by gamma-counting analysis; format: ADME, organism-based; conditions: in vivo, 0.5 h; method in brief: as §1
# Bone [24] = assay: Drug uptake in ICR mouse bone at 370 kBq/100 ul, iv at 10 mins by gamma-counting analysis; format: ADME, organism-based, Bone element; conditions: in vivo; method in brief: as §1
# Brain [25] = assay: Ratio of drug uptake in brain at 2 mins to drug uptake in brain at 60 mins in ICR mouse at 370 KBq/100 ul, iv; format: ADME, organism-based; conditions: in vivo; method in brief: as §3
# Blood [26] = assay: Drug uptake in ICR mouse blood at 370 kBq/100 ul, iv at 2 mins by gamma-counting analysis; format: ADME, organism-based; conditions: in vivo; method in brief: as §1
# Bone [27] = assay: Drug uptake in ICR mouse bone at 370 kBq/100 ul, iv at 2 mins by gamma-counting analysis; format: ADME, organism-based, Bone element; conditions: in vivo; method in brief: as §1
# Liver [28] = assay: Drug uptake in ICR mouse liver at 370 kBq/100 ul, iv at 2 mins by gamma-counting analysis; format: ADME, organism-based; conditions: in vivo; method in brief: as §1
# Blood [29] = assay: Drug uptake in ICR mouse blood at 370 kBq/100 ul, iv at 60 mins by gamma-counting analysis; format: ADME, organism-based; conditions: in vivo, 1 h; method in brief: as §1
# Heart [30] = assay: Drug uptake in ICR mouse heart at 370 kBq/100 ul, iv at 60 mins by gamma-counting analysis; format: ADME, organism-based; conditions: in vivo, 1 h; method in brief: as §1
# Bone [31] = assay: Drug uptake in ICR mouse bone at 370 kBq/100 ul, iv at 60 mins by gamma-counting analysis; format: ADME, organism-based, Bone element; conditions: in vivo, 1 h; method in brief: as §1
# Blood [32] = assay: Drug uptake in ICR mouse blood at 370 kBq/100 ul, iv at 10 mins by gamma-counting analysis; format: ADME, organism-based; conditions: in vivo; method in brief: as §1
# Lung [33] = assay: Drug uptake in ICR mouse lung at 370 kBq/100 ul, iv at 2 mins by gamma-counting analysis; format: ADME, organism-based; conditions: in vivo; method in brief: as §1
# Stomach [34] = assay: Drug uptake in ICR mouse stomach assessed per organ at 370 kBq/100 ul, iv at 10 mins by gamma-counting analysis; format: ADME, organism-based; conditions: in vivo; method in brief: as §2
# Kidney [35] = assay: Drug uptake in ICR mouse kidney at 370 kBq/100 ul, iv at 30 mins by gamma-counting analysis; format: ADME, organism-based; conditions: in vivo, 0.5 h; method in brief: as §1
# Brain [36] = assay: Drug uptake in ICR mouse brain at 370 kBq/100 ul, iv at 2 mins by gamma-counting analysis; format: ADME, organism-based; conditions: in vivo; method in brief: as §1
# Lung [37] = assay: Drug uptake in ICR mouse lung at 370 kBq/100 ul, iv at 10 mins by gamma-counting analysis; format: ADME, organism-based; conditions: in vivo; method in brief: as §1
# Stomach [38] = assay: Drug uptake in ICR mouse stomach assessed per organ at 370 kBq/100 ul, iv at 2 mins by gamma-counting analysis; format: ADME, organism-based; conditions: in vivo; method in brief: as §2
# Liver [39] = assay: Drug uptake in ICR mouse liver at 370 kBq/100 ul, iv at 60 mins by gamma-counting analysis; format: ADME, organism-based; conditions: in vivo, 1 h; method in brief: as §1
# Liver [40] = assay: Drug uptake in ICR mouse liver at 370 kBq/100 ul, iv at 30 mins by gamma-counting analysis; format: ADME, organism-based; conditions: in vivo, 0.5 h; method in brief: as §1
# Intestine [41] = assay: Drug uptake in ICR mouse intestine assessed per organ at 370 kBq/100 ul, iv at 30 mins by gamma-counting analysis; format: ADME, organism-based; conditions: in vivo, 0.5 h; method in brief: as §2
# Spleen [42] = assay: Drug uptake in ICR mouse spleen at 370 kBq/100 ul, iv at 2 mins by gamma-counting analysis; format: ADME, organism-based; conditions: in vivo; method in brief: as §1
# Heart [43] = assay: Drug uptake in ICR mouse heart at 370 kBq/100 ul, iv at 30 mins by gamma-counting analysis; format: ADME, organism-based; conditions: in vivo, 0.5 h; method in brief: as §1
# Kidney [44] = assay: Drug uptake in ICR mouse kidney at 370 kBq/100 ul, iv at 2 mins by gamma-counting analysis; format: ADME, organism-based; conditions: in vivo; method in brief: as §1
structure (smiles),measurement,setting,value
CN(C)c1ccc(-c2nc3cc(OCCOCCOCC[18F])ccc3o2)cn1,Drug uptake,Lung [1],2.64 % ID/g
same,Drug uptake,Intestine [2],14.45 %ID
same,Drug uptake,Blood [3],2.74 % ID/g
same,Drug uptake,Intestine [4],8.13 %ID
same,Drug uptake,Heart [5],5.24 % ID/g
same,logD at 0.05 h,[6],3.26
same,Drug uptake,Brain [7],1.82 % ID/g
same,Drug uptake,Bone [8],4.71 % ID/g
same,Drug uptake,Brain [9],Not Active
same,Drug uptake,Lung [10],1.87 % ID/g
same,Drug uptake,Stomach [11],9.26 %ID
same,Drug uptake,Kidney [12],5.14 % ID/g
same,Ki,[13],9.9 nM
same,Drug uptake,Heart [14],3.51 % ID/g
same,Drug uptake,Intestine [15],28.54 %ID
same,Drug uptake,Stomach [16],6.45 %ID
same,Drug uptake,Brain [17],1.85 % ID/g
same,Drug uptake,Spleen [18],2.69 % ID/g
same,Drug uptake,Brain [19],1.97 % ID/g
same,Drug uptake,Spleen [20],2.34 % ID/g
same,Drug uptake,Liver [21],5.41 % ID/g
same,Drug uptake,Kidney [22],3.21 % ID/g
same,Drug uptake,Spleen [23],2.41 % ID/g
same,Drug uptake,Bone [24],2.7 % ID/g
same,Ratio,Brain [25],2.08
same,Drug uptake,Blood [26],5.47 % ID/g
same,Drug uptake,Bone [27],1.79 % ID/g
same,Drug uptake,Liver [28],13.25 % ID/g
same,Drug uptake,Blood [29],2.87 % ID/g
same,Drug uptake,Heart [30],2.73 % ID/g
same,Drug uptake,Bone [31],6.39 % ID/g
same,Drug uptake,Blood [32],3.05 % ID/g
same,Drug uptake,Lung [33],3.03 % ID/g
same,Drug uptake,Stomach [34],5.1 %ID
same,Drug uptake,Kidney [35],4.2 % ID/g
same,Drug uptake,Brain [36],3.79 % ID/g
same,Drug uptake,Lung [37],2.34 % ID/g
same,Drug uptake,Stomach [38],2.66 %ID
same,Drug uptake,Liver [39],3.46 % ID/g
same,Drug uptake,Liver [40],7.24 % ID/g
same,Drug uptake,Intestine [41],28.15 %ID
same,Drug uptake,Spleen [42],3 % ID/g
same,Drug uptake,Heart [43],2.97 % ID/g
same,Drug uptake,Kidney [44],8.27 % ID/g
